Tests used:
LoVo [1] = assay: Cytotoxicity against human LoVo cells after 48 hrs by SRB assay; format: functional; conditions: for CC50: read-out: LC50 (the source's name)
[2] = Cytotoxicity against human HeLa-APL cells after 48 hrs by SRB assay; format: functional
Outline: (§1)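 Cells grown in RPMI 1640 with 10% FBS and penicillin/streptomycin at 37 °C and 5% CO₂, trypsinized, then seeded at 5 × 10³/well. After 18 h drug-free attachment, samples in DMSO/EtOH/PBS (0.5:0.5:99) were added for 48 h continuous exposure. Cells were fixed with cold TCA (1 h, 4 °C) and stained with SRB (10 min). Tris-solubilized stain read at 490 nm. Triplicate wells, mean ± SD; GI₅₀ derived.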

DU-145 = assay: Cytotoxicity against human DU145 cells after 48 hrs by SRB assay; format: functional, cell-based; conditions: Homo sapiens, DU-145, 48 h; for CC50: read-out: LC50 (the source's name); outline: as §1
HT-29 = assay: Cytotoxicity against human HT29 cells after 48 hrs by SRB assay; format: functional, cell-based; conditions: Homo sapiens, HT-29, 48 h; for CC50: read-out: LC50 (the source's name); outline: as §1
[3] = Cytotoxicity against human IGROV-ET cells after 48 hrs by SRB assay; format: functional; conditions: for CC50: read-out: LC50 (the source's name); outline: as §1
PANC-1 = assay: Cytotoxicity against human PANC1 cells after 48 hrs by SRB assay; format: functional; conditions: PANC-1, 48 h; for CC50: read-out: LC50 (the source's name); outline: as §1
[4] = Cytotoxicity against human IGROV cells after 48 hrs by SRB assay; format: functional; conditions: for CC50: read-out: LC50 (the source's name); outline: as §1
HeLa = assay: Cytotoxicity against human HeLa cells after 48 hrs by SRB assay; format: functional; conditions: for CC50: read-out: LC50 (the source's name); outline: as §1
K562 = assay: Cytotoxicity against human K562 cells after 48 hrs by SRB assay; format: functional; conditions: K562, 48 h; for CC50: read-out: LC50 (the source's name); outline: as §1
SK-BR-3 = assay: Cytotoxicity against human SKBR3 cells after 48 hrs by SRB assay; format: functional; conditions: SK-BR-3, 48 h; for CC50: read-out: LC50 (the source's name); outline: as §1
LoVo [5] = assay: Cytotoxicity against human doxorubicin resistant LoVo cells after 48 hrs by SRB assay; format: functional; conditions: for CC50: read-out: LC50 (the source's name); outline: as §1
LNCaP = assay: Cytotoxicity against human LNcaP cells after 48 hrs by SRB assay; format: functional; conditions: for CC50: read-out: LC50 (the source's name); outline: as §1
A549 = assay: Cytotoxicity against human A549 cells after 48 hrs by SRB assay; format: functional, cell-based; conditions: Homo sapiens, A549, 48 h; outline: as §1
SK-MEL-28 = assay: Cytotoxicity against human SK-MEL-28 cells after 48 hrs by SRB assay; format: functional, cell-based; conditions: Homo sapiens, SK-MEL-28, 48 h; for CC50: read-out: LC50 (the source's name); outline: as §1

C/C=C1\NC(=O)[C@H](Cc2ccccc2)NC(=O)[C@@H](C(C)C)NC(=O)[C@@H]([C@H](C)CC)NC(=O)[C@H](NC(=O)[C@H](NC(=O)[C@H](CCCN)NC(=O)[C@H]2CCCN2C(=O)[C@H](NC(=O)[C@@H](NC(=O)[C@@H](NC(=O)[C@H](NC(=O)CCCC(C)C)C(C)C)C(C)C)C(C)C)C(C)C)[C@H](C)CC)[C@H](C)OC(=O)[C@H](C(C)C)NC1=O
GI50 (LoVo [1]): 276 nM | TGI (LoVo [1]): 270 nM | CC50 (LoVo [1]): 264 nM | GI50 [2]: 324 nM | LC50 (concentration giving 50% net cell kill) [2]: 730 nM | TGI [2]: 467 nM | GI50 (DU-145): 149 nM | GI50 (DU-145; read-out: GI50): 175 nM | CC50 (DU-145): 127 nM | GI50 (HT-29): 300 nM | TGI (HT-29): 311 nM | CC50 (HT-29): 322 nM | GI50 [3]: 248 nM | GI50 ([3]; read-out: GI50): 257 nM | CC50 [3]: 64.8 nM | GI50 (PANC-1): 1120 nM | TGI (PANC-1): 1260 nM | CC50 (PANC-1): 1420 nM | GI50 [4]: 118 nM | GI50 ([4]; read-out: GI50): 183 nM | CC50 [4]: 55.9 nM | GI50 (HeLa): 134 nM | TGI (HeLa): 124 nM | CC50 (HeLa): 116 nM | GI50 (K562): 718 nM | TGI (K562): 899 nM | CC50 (K562): 1100 nM | TGI (SK-BR-3): 153 nM | GI50 (SK-BR-3; read-out: GI50): 166 nM | CC50 (SK-BR-3): 75.8 nM | CC50 (LoVo [5]): 28 nM | GI50 (LNCaP): 334 nM | TGI (LNCaP): 530 nM | CC50 (LNCaP): 733 nM | GI50 (A549): 445 nM | LC50 (A549): 640 nM | GI50 (A549; read-out: GI50): 258 nM | TGI (SK-MEL-28): 178 nM | GI50 (SK-MEL-28; read-out: GI50): 209 nM | CC50 (SK-MEL-28): 151 nM

C/C=C1\NC(=O)[C@H](Cc2ccccc2)NC(=O)[C@@H](C(C)C)NC(=O)[C@@H]([C@H](C)CC)NC(=O)[C@H](NC(=O)[C@H](NC(=O)[C@H](CCCN)NC(=O)[C@H]2CCCN2C(=O)[C@H](NC(=O)[C@@H](NC(=O)[C@@H](NC(=O)[C@H](NC(=O)CCCCCC)C(C)C)[C@@H](C)O)C(C)C)C(C)C)[C@H](C)CC)[C@H](C)OC(=O)[C@H](C(C)C)NC1=O
GI50 (LoVo [1]): 320 nM | TGI (LoVo [1]): 324 nM | CC50 (LoVo [1]): 326 nM | GI50 [2]: 781 nM | LC50 (concentration giving 50% net cell kill) [2]: 864 nM | TGI [2]: 822 nM | GI50 (DU-145): 880 nM | GI50 (DU-145; read-out: GI50): 848 nM | CC50 (DU-145): 895 nM | GI50 (HT-29): 499 nM | TGI (HT-29): 583 nM | CC50 (HT-29): 1070 nM | GI50 [3]: 304 nM | GI50 ([3]; read-out: GI50): 289 nM | CC50 [3]: 394 nM | GI50 (PANC-1): 2360 nM | TGI (PANC-1): 3780 nM | CC50 (PANC-1): 2720 nM | GI50 [4]: 404 nM | GI50 ([4]; read-out: GI50): 354 nM | CC50 [4]: 421 nM | GI50 (HeLa): 965 nM | TGI (HeLa): 882 nM | CC50 (HeLa): 806 nM | GI50 (K562): 2740 nM | TGI (K562): 2970 nM | CC50 (K562): 1990 nM | GI50 (SK-BR-3): 36.3 nM | GI50 (SK-BR-3; read-out: GI50): 227 nM | CC50 (SK-BR-3): 363 nM | GI50 (LoVo [5]): 264 nM | TGI (LoVo [5]): 244 nM | CC50 (LoVo [5]): 175 nM | GI50 (LNCaP): 1090 nM | TGI (LNCaP): 863 nM | CC50 (LNCaP): 861 nM | LC50 (A549): 1150 nM | TGI (A549): 1160 nM | GI50 (A549; read-out: GI50): 1180 nM | GI50 (SK-MEL-28): 915 nM | GI50 (SK-MEL-28; read-out: GI50): 808 nM | CC50 (SK-MEL-28): 991 nM

C/C=C1\NC(=O)[C@H](Cc2ccccc2)NC(=O)[C@@H](C(C)C)NC(=O)[C@@H]([C@H](C)CC)NC(=O)[C@H](NC(=O)[C@H](NC(=O)[C@H](CCCN)NC(=O)[C@H]2CCCN2C(=O)[C@H](NC(=O)[C@@H](NC(=O)[C@H](CC(C)C)NC(=O)[C@H](NC(=O)CCCC(C)C)C(C)C)C(C)C)C(C)C)[C@H](C)CC)[C@H](C)OC(=O)[C@H](C(C)C)NC1=O
GI50 (LoVo [1]): 417 nM | TGI (LoVo [1]): 459 nM | CC50 (LoVo [1]): 331 nM | GI50 [2]: 1170 nM | LC50 (concentration giving 50% net cell kill) [2]: 890 nM | TGI [2]: 1020 nM | GI50 (DU-145): 949 nM | GI50 (DU-145; read-out: GI50): 959 nM | CC50 (DU-145): 944 nM | CC50 (HT-29): 442 nM | GI50 [3]: 583 nM | GI50 ([3]; read-out: GI50): 754 nM | CC50 [3]: 538 nM | GI50 (PANC-1): 1110 nM | TGI (PANC-1): 1280 nM | CC50 (PANC-1): 1760 nM | GI50 [4]: 566 nM | GI50 ([4]; read-out: GI50): 637 nM | CC50 [4]: 489 nM | GI50 (HeLa): 1060 nM | TGI (HeLa): 1020 nM | CC50 (HeLa): 983 nM | GI50 (K562): 542 nM | TGI (K562): 926 nM | CC50 (K562): 1630 nM | TGI (SK-BR-3): 466 nM | GI50 (SK-BR-3; read-out: GI50): 428 nM | CC50 (SK-BR-3): 360 nM | GI50 (LoVo [5]): 280 nM | TGI (LoVo [5]): 244 nM | CC50 (LoVo [5]): 256 nM | GI50 (LNCaP): 1050 nM | TGI (LNCaP): 964 nM | CC50 (LNCaP): 879 nM | GI50 (A549): 602 nM | LC50 (A549): 5280 nM | GI50 (A549; read-out: GI50): 637 nM | TGI (SK-MEL-28): 1210 nM | GI50 (SK-MEL-28; read-out: GI50): 1270 nM | CC50 (SK-MEL-28): 1140 nM

C/C=C1\NC(=O)[C@H](Cc2ccccc2)NC(=O)[C@@H](C(C)C)NC(=O)[C@@H]([C@H](C)CC)NC(=O)[C@H](NC(=O)[C@H](NC(=O)[C@H](CCCN)NC(=O)[C@H]2CCCN2C(=O)[C@H](NC(=O)[C@@H](NC(=O)[C@@H](NC(=O)[C@H](NC(=O)C2CCC(C)CC2)C(C)C)[C@@H](C)O)C(C)C)C(C)C)[C@H](C)CC)[C@H](C)OC(=O)[C@H](C(C)C)NC1=O (some centres not stated)
GI50 (LoVo [1]): 244 nM | TGI (LoVo [1]): 280 nM | CC50 (LoVo [1]): 3200 nM | GI50 [2]: 633 nM | LC50 (concentration giving 50% net cell kill) [2]: 977 nM | TGI [2]: 810 nM | GI50 (DU-145): 788 nM | GI50 (DU-145; read-out: GI50): 690 nM | CC50 (DU-145): 839 nM | GI50 (HT-29): 551 nM | TGI (HT-29): 554 nM | CC50 (HT-29): 642 nM | GI50 [3]: 503 nM | GI50 ([3]; read-out: GI50): 598 nM | CC50 [3]: 426 nM | GI50 (PANC-1): 2660 nM | TGI (PANC-1): 4530 nM | CC50 (PANC-1): 2300 nM | GI50 [4]: 477 nM | GI50 ([4]; read-out: GI50): 526 nM | CC50 [4]: 441 nM | GI50 (HeLa): 904 nM | TGI (HeLa): 897 nM | CC50 (HeLa): 892 nM | CC50 (K562): 1810 nM | TGI (SK-BR-3): 298 nM | GI50 (SK-BR-3; read-out: GI50): 350 nM | CC50 (SK-BR-3): 1030 nM | GI50 (LoVo [5]): 340 nM | TGI (LoVo [5]): 329 nM | CC50 (LoVo [5]): 319 nM | GI50 (LNCaP): 1070 nM | TGI (LNCaP): 1170 nM | CC50 (LNCaP): 1260 nM | LC50 (A549): 1340 nM | TGI (A549): 1180 nM | GI50 (A549; read-out: GI50): 1040 nM | TGI (SK-MEL-28): 1060 nM | GI50 (SK-MEL-28; read-out: GI50): 1010 nM | CC50 (SK-MEL-28): 1100 nM
